Results taken from ChEMBL document CHEMBL2176921, “Nitazoxanide Disrupts Membrane Potential and Intrabacterial pH Homeostasis of Mycobacterium tuberculosis” (ACS Med Chem Lett, 2011).
≈ marks a conversion by molar mass, not a printed value. Calls of active or inactive are those of the source. The rule behind the calls is not given here.

Experiments:
[1] = system: Mycobacterium tuberculosis; test: Antitubercular activity against Mycobacterium tuberculosis H37Rv assessed as disruption of membrane potential at 0.002 to 20 ug/ml after 20 mins at pH 5.5 by DiOC2-based spectrofluorimetric analysis; type: functional, organism-based
Procedure, shortened: (§1)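 H37Rv grown to mid-log (OD580 ~0.6), resuspended to OD580 ~1.0 in 7H9 with 0.2% glycerol, 0.2% dextrose, 0.085% NaCl, 0.02% Tyloxapol at set pH (7.4, 5.5, 4.5; 5.5 also with 0.5 mM NaNO2). Compound added at 0.002–20 μg/mL final, then 15 μM DiOC2 for 20 min at room temperature, washed. Controls: CCCP 5 μM, rifampicin 0.4 μg/mL, DMSO. Red (488/610)/green (488/530) fluorescence ratio; triplicates, two experiments.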

[2] = system: Mycobacterium tuberculosis; test: Antitubercular activity against Mycobacterium tuberculosis H37Rv assessed as disruption of membrane potential at 0.002 to 20 ug/ml after 20 mins at pH 4.5 by DiOC2-based spectrofluorimetric analysis; type: functional, organism-based; procedure, shortened: as §1
[3] = system: Mycobacterium tuberculosis; test: Antitubercular activity against Mycobacterium tuberculosis H37Rv expressing pH sensitive ratiometric GFP assessed as reduction of intrabacterial pH at 0.002 to 20 ug/ml after 16 hrs at pH 7.5 by spectrofluorimetric analysis; type: functional, organism-based
Procedure, shortened: (§2)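 H37Rv carrying pH-sensitive ratiometric GFP plasmid, grown to mid-log (OD580 ~0.6), diluted to OD580 ~0.3 in 7H9 at pH 7.5, 6.5 or 5.5, with or without 0.5 mM NaNO2. Compound or DMSO exposure 16 h. Fluorescence at excitation 395/emission 510 and excitation 475/emission 510; intrabacterial pH inferred from the ratio of the two readings.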

[4] = system: Mycobacterium tuberculosis; test: Antitubercular activity against Mycobacterium tuberculosis H37Rv assessed as disruption of membrane potential after 20 mins at pH 7.4 by DiOC2-based spectrofluorimetric analysis; type: functional, organism-based; procedure, shortened: as §1
[5] = system: Mycobacterium tuberculosis; test: Antitubercular activity against Mycobacterium tuberculosis H37Rv assessed as disruption of membrane potential at 5 uM after 20 mins at pH 7.4 by DiOC2-based spectrofluorimetric analysis; type: functional, organism-based; procedure, shortened: as §1
[6] = system: Mycobacterium tuberculosis; test: Antitubercular activity against Mycobacterium tuberculosis H37Rv assessed as disruption of membrane potential at 0.4 ug/ml after 20 mins at pH 7.4 by DiOC2-based spectrofluorimetric analysis; type: functional, organism-based; procedure, shortened: as §1
[7] = system: Mycobacterium tuberculosis; test: Antitubercular activity against Mycobacterium tuberculosis H37Rv; type: functional
[8] = system: Mycobacterium tuberculosis H37Rv; test: Drug uptake in Mycobacterium tuberculosis H37Rv at 1 to 10 fold MIC after 16 hrs by LC/MS analysis; type: ADME, organism-based; settings: in vivo
[9] = system: Mycobacterium tuberculosis H37Rv; test: Drug metabolism in Mycobacterium tuberculosis H37Rv assessed as tizoxanide formation at 1 to 10 fold MIC after 16 hrs by LC/MS analysis; type: ADME, organism-based; settings: in vivo
[10] = system: Mycobacterium tuberculosis; test: Antitubercular activity against Mycobacterium tuberculosis H37Rv expressing pH sensitive ratiometric GFP assessed as reduction of intrabacterial pH after 16 hrs at pH 7.5 by spectrofluorimetric analysis; type: functional, organism-based; procedure, shortened: as §2
[11] = system: Mycobacterium tuberculosis H37Rv; test: Drug metabolism in Mycobacterium tuberculosis H37Rv assessed as [13C]acetylation at 1 to 10 fold MIC after 16 hrs by LC/MS analysis; type: ADME, organism-based; settings: in vivo

In the case of `O=C(Nc1ccc([N+](=O)[O-])cc1Cl)c1cc(Cl)ccc1O`, the Activity [1] is reported as “Active”, the Activity [2] is reported as “inactive” and the Activity [3] is reported as “Active”. For the same molecule, the Activity [4] was “Dose-dependent effect”.

With `N#CC(C#N)=NNc1cccc(Cl)c1` the Activity [5] was “Active”.

With `CO[C@H]1/C=C/O[C@@]2(C)Oc3c(C)c(O)c4c(O)c(c(/C=N/N5CCN(C)CC5)c(O)c4c3C2=O)NC(=O)/C(C)=C\C=C\[C@H](C)[C@H](O)[C@@H](C)[C@@H](O)[C@@H](C)[C@H](OC(C)=O)[C@@H]1C` the Activity [6] was “inactive”.

`CC(=O)Oc1ccccc1C(=O)Nc1ncc([N+](=O)[O-])s1` [NITAZOXANIDE] was tested, and the MIC [7] was 1 µg/mL (≈ 3.25 µM), the Activity [1] was “Active” and the Activity [2] was “inactive”. The Drug uptake [8] was “Active”, the Drug metabolism [9] was “Active” and the Activity [10] was “Dose-dependent effect”. For the same molecule, the Activity [4] was “Dose-dependent effect”.

With `O=C(Nc1ncc([N+](=O)[O-])s1)c1ccccc1O` [TIZOXANIDE] the Drug metabolism [11] was “Not Active”.
